Data reported in PubChem BioAssay.
Active and inactive are the calls of the source.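 How the source made its calls, unless noted: active means GFP response above 150% of the DMSO level; inconclusive means fewer than 70 events counted for a yeast strain; inactive means the rest.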

How the values were obtained:
[1] = hit retest on RPL19A-GFP reporter strain – cell-based, S. cerevisiae, flow cytometry, cherry picks, mother/daughter gates, confirmation (AID 2270;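 active means GFP response below 50% of the DMSO control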); conditions: 3 h, at 10 µM, stronger effect = lower value, 100 = same GFP as DMSO wells
[2] = yeast TOR pathway reporter LAP4-GFP change – cell-based, cherry picks, flow cytometry, mother/daughter gates, confirmation (AID 2271;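 active means GFP response above 150% of the DMSO control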;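 further: ratio of sample to DMSO plate mean so 100% equals DMSO level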); conditions: S. cerevisiae LAP4-GFP strain, 3 h, at 10 µM, stronger effect = higher value, 100 means same as DMSO control
How it was run: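 Measured by: GFP by flow cytometry. Test system: GFP-fusion yeast strain. Input: yeast cells seeded at OD600 of 0.2. Timing: 30 °C, 3 h compound incubation, rotating. Buffer or medium: synthetic complete medium for yeast. Benchmarks: DMSO-only negative wells, rapamycin 400 ng/mL positive wells. Compound: 10 µM single dose.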

[3] = TOR pathway reporter MEP2-GFP, retest of hits – S. cerevisiae, flow cytometry GFP, cherry picks, confirmation (AID 2272;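 active means GFP response above 150% of the DMSO control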;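 further: ratio of well signal to plate DMSO mean so 100% equals DMSO level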); conditions: S. cerevisiae MEP2-GFP strain, 3 h, at 10 µM, stronger effect = higher value
[4] = yeast AGP1-GFP fluorescence change, single-dose – cell-based, flow cytometry, S. cerevisiae, cherry picks, confirmation (AID 2273);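 further: median GFP channel fluorescence over the whole cell population gate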; conditions: S. cerevisiae AGP1-GFP strain, 3 h, at 10 µM
[5] = TOR pathway CIT2 reporter hit retest – S. cerevisiae, GFP fusion, cherry picks, mother/daughter gates, confirmation (AID 2274); conditions: S. cerevisiae CIT2-GFP strain, flow cytometry, 3 h, at 10 µM, stronger effect = higher value
[6] = measured here: daughter cell gate
[7] = measured here: mother cell gate
[8] = measured here: daughter cell gate response
[9] = measured here: mother cell gate response

| SMILES | GFP response vs DMSO [1] | GFP response vs DMSO [1, 6] [%] | GFP response vs DMSO [1, 7] [%] | GFP response relative to DMSO [2] | GFP response relative to DMSO [2, 8] [%] | GFP response relative to DMSO [2, 9] [%] | GFP response vs DMSO [3] | GFP response, % of DMSO [4] | GFP response, % of DMSO [5] | GFP response, % of DMSO [5, 6] [%] | GFP response, % of DMSO [5, 7] [%] |
| --- | --- | --- | --- | --- | --- | --- | --- | --- | --- | --- | --- |
| CN(C)c1ccc(/C=C/c2cc[n+](C)cc2)cc1 | 111% (inactive) | 109 | 109 | 160% (active) | 168 | 159 | 215% (active) | 109% (inactive) | 149% (inactive) | 129 | 134 |
| COc1ccc(OC)c(S(=O)(=O)N2Cc3ccccc3CC2C(=O)O)c1 (stereo not drawn) | 100% (inactive) | 101 | 99.4 | 104% (inactive) | 101 | 106 | 106% (inactive) | 102% (inactive) | 101% (inactive) | 103 | 103 |
| Cc1cc(C)c2sc(NC(=O)C3=COCCO3)nc2c1 | 95.8% (inactive) | 95.5 | 97.9 | 94.2% (inactive) | 95 | 96.5 | 99.5% (inactive) | 92.5% (inactive) | 102% (inactive) | 104 | 101 |
| O=C(O)CCc1ccc(-c2ccc(Cl)cc2)o1 | 99% (inactive) | 91.7 | 97.2 | 138% (inactive) | 128 | 140 | 99% (inactive) | 85.4% (inactive) | 94.4% (inactive) | 88.4 | 94.4 |
| CCOc1ccc(-c2noc(-c3cccnc3)n2)cc1OC | 97.2% (inactive) | 97.1 | 96.4 | 99.2% (inactive) | 99.2 | 98.3 | 100% (inactive) | 95.6% (inactive) | 104% (inactive) | 103 | 98.5 |
| COc1cc(/C=C2\C(=O)ON=C2c2ccccc2)cc(Br)c1O | 92.7% (inactive) | 95.6 | 88.3 | 114% (inactive) | 113 | 115 | 99.3% (inactive) | 92.7% (inactive) | 94.4% (inactive) | 95.8 | 89.3 |
| O=[N+]([O-])c1cc(O)c2ncccc2c1 | 99.1% (inactive) | 94.2 | 97.5 | 205% (active) | 200 | 204 | 114% (inactive) | 94.3% (inactive) | 122% (inactive) | 112 | 131 |
| CCOC(=O)c1ccc(NC(=O)CCc2nc(-c3cccc(C)c3)no2)cc1 | 97.8% (inactive) | 98.5 | 98.8 | 102% (inactive) | 101 | 101 | 106% (inactive) | 95.8% (inactive) | 102% (inactive) | 102 | 99.1 |
| COC(=O)COc1ccc(S(=O)(=O)N2CCc3ccccc3C2)cc1 | 101% (inactive) | 100 | 103 | 101% (inactive) | 102 | 101 | 97.8% (inactive) | 99.4% (inactive) | 99.1% (inactive) | 96.5 | 101 |
| Cc1ccc(C(=O)Nc2nnc(CC(=O)N/N=C/c3ccc(O)c(O)c3)s2)cc1 | 97.8% (inactive) | 99 | 95.9 | 94.1% (inactive) | 92.9 | 95.4 | 103% (inactive) | 104% (inactive) | 103% (inactive) | 103 | 104 |
| CCOC(=O)Cc1csc(NC(=O)c2sc3nc4ccc(C)cc4cc3c2N)n1 | 98.8% (inactive) | 98.1 | 100 | 91.4% (inactive) | 91 | 95.2 | 102% (inactive) | 96.7% (inactive) | 92.6% (inactive) | 94.8 | 92.3 |
| CCOc1ccccc1N1CCN(C(=O)c2cccc(-c3ccc(O)cc3)c2)CC1 | 97% (inactive) | 96.7 | 97.3 | 98.7% (inactive) | 95.6 | 102 | 102% (inactive) | 92.4% (inactive) | 96.5% (inactive) | 94.8 | 94.4 |
| O=C1/C(=C\c2ccccn2)SC(=S)N1Nc1ncc(C(F)(F)F)cc1Cl | 99.1% (inactive) | 98.3 | 99 | 98.8% (inactive) | 92.2 | 99.5 | 102% (inactive) | 94.9% (inactive) | 95% (inactive) | 94.6 | 93.3 |
| Cc1ccccc1C(=O)NNC(=S)NC(=O)c1ccc(Cl)cc1Cl | 104% (inactive) | 105 | 104 | 143% (inactive) | 124 | 140 | 118% (inactive) | 97.1% (inactive) | 101% (inactive) | 109 | 94.5 |
| Clc1ccccc1N=C1NN=C(c2cccs2)CS1 | 96.8% (inactive) | 93.4 | 95.7 | 108% (inactive) | 106 | 113 | 90.5% (inactive) | 98.8% (inactive) | 90.1% (inactive) | 88.4 | 89.5 |
| CCCN1C(=O)c2cccc3c(N4CCCCC4)ccc(c23)C1=O | 98.7% (inactive) | 99.8 | 98.2 | 98.9% (inactive) | 101 | 99.5 | 103% (inactive) | 104% (inactive) | 103% (inactive) | 105 | 103 |
| O=C(O)c1ccc(N/N=C/c2c(F)cccc2Cl)cc1 | 99.5% (inactive) | 100 | 98.1 | 124% (inactive) | 121 | 124 | 108% (inactive) | 94% (inactive) | 96.4% (inactive) | 92.7 | 94.5 |

| SMILES | GFP response vs DMSO [1] | GFP response vs DMSO [1, 6] [%] | GFP response vs DMSO [1, 7] [%] | GFP response relative to DMSO [2] | GFP response relative to DMSO [2, 8] [%] | GFP response relative to DMSO [2, 9] [%] | GFP response vs DMSO [3] | GFP response, % of DMSO [4] | GFP response, % of DMSO [5] | GFP response, % of DMSO [5, 6] [%] | GFP response, % of DMSO [5, 7] [%] |
| --- | --- | --- | --- | --- | --- | --- | --- | --- | --- | --- | --- |
| O=C(CC1SC(=Nc2ccccc2F)N(CCN2CCOCC2)C1=O)Nc1ccc(F)cc1F (stereo not drawn) | 96.8% (inactive) | 97.4 | 96.6 | 95.4% (inactive) | 96 | 94 | 102% (inactive) | 97.8% (inactive) | 98.3% (inactive) | 99.1 | 98.5 |
| O=C(/C=C/c1ccnc2ccccc12)c1cccs1 | 101% (inactive) | 98.8 | 99.5 | 172% (active) | 156 | 171 | 126% (inactive) | 112% (inactive) | 90.7% (inactive) | 94.6 | 84 |
| CCOc1cc(/C=C2\N=C(C)OC2=O)cc(Cl)c1OCC(=O)OC | 105% (inactive) | 106 | 101 | 122% (inactive) | 120 | 125 | 101% (inactive) | 92.4% (inactive) | 93% (inactive) | 95.6 | 90.7 |
| O=C1CC(Sc2nnnn2C2CCCCC2)C(=O)N1c1ccccc1 (stereo not drawn) | 94.3% (inactive) | 95.5 | 94.8 | 107% (inactive) | 104 | 107 | 97.5% (inactive) | 99.3% (inactive) | 95% (inactive) | 94.6 | 93.3 |
| CSc1nc(N2CCN(c3ccccc3Cl)CC2)c2ccccc2n1 | 96.2% (inactive) | 96.7 | 95.2 | 98.9% (inactive) | 101 | 98.4 | 110% (inactive) | 102% (inactive) | 97.2% (inactive) | 97.6 | 97.1 |
| CC1CCN(S(=O)(=O)c2cccc(C(=O)Nc3nccs3)c2)CC1 | 101% (inactive) | 101 | 101 | 92.6% (inactive) | 95.6 | 93.1 | 100% (inactive) | 95.4% (inactive) | 107% (inactive) | 105 | 105 |
| CCc1cccc2sc(N3CCN(C(=O)c4ccc([N+](=O)[O-])o4)CC3)nc12 | 82.5% (inactive) | 85.9 | 70.2 | 251% (active) | 125 | 222 | 172% (inactive) | 108% (inactive) | 108% (inactive) | 99.3 | 102 |
| COc1ccc(/C=C/C(=O)C2C(=O)C=C(C)OC2=O)cc1O (stereo not drawn) | 101% (inactive) | 102 | 101 | 123% (inactive) | 118 | 125 | 112% (inactive) | 101% (inactive) | 101% (inactive) | 104 | 96.8 |
| COC(=O)c1ccc(C(=O)NC(=S)Nc2ccc3nc(SC)sc3c2)cc1 | 97.8% (inactive) | 97.6 | 98.3 | 90% (inactive) | 90.4 | 91 | 101% (inactive) | 102% (inactive) | 103% (inactive) | 93.7 | 105 |
| N/C(Cc1ccc(Cl)cc1)=N\OC(=O)c1cccc2ccccc12 | 96.2% (inactive) | 82.1 | 82.6 | 199% (active) | 127 | 188 | 126% (inactive) | 88.1% (inactive) | 139% (inactive) | 97.4 | 127 |
| COc1ccc(C2=CC(=O)N(Nc3ccccc3)C2=O)cc1 | 102% (inactive) | 101 | 95.8 | 178% (active) | 170 | 172 | 107% (inactive) | 105% (inactive) | 99.1% (inactive) | 108 | 90.2 |
| Cc1nc(Sc2ccc(Br)cc2)c(C#N)c(C)c1[N+](=O)[O-] | 106% (inactive) | 105 | 104 | 98.2% (inactive) | 97.5 | 98.4 | 101% (inactive) | 96.1% (inactive) | 98.8% (inactive) | 97.4 | 76 |
| COc1ccc(/C=N/NC(=O)C2(C)NC(C)(C)Cc3ccccc32)cc1 (stereo not drawn) | 94.4% (inactive) | 94.9 | 95.3 | 96.7% (inactive) | 97.6 | 96.1 | 96.2% (inactive) | 99.7% (inactive) | 99.7% (inactive) | 99.1 | 98.5 |
| Fc1ccc(C2CC(c3ccccc3)n3ncnc3N2)cc1 (stereo not drawn) | 96.8% (inactive) | 95.3 | 98 | 93.8% (inactive) | 94.1 | 97.2 | 100% (inactive) | 94.3% (inactive) | 92.6% (inactive) | 94.8 | 91.2 |
| CCC(=O)Nc1cccc(C(=O)/C=C/c2ccccc2)c1 | 102% (inactive) | 102 | 101 | 105% (inactive) | 102 | 106 | 109% (inactive) | 97.3% (inactive) | 97.3% (inactive) | 95.6 | 95.6 |
| Cc1ccn2c(NC3CCCCC3)c(-c3cccc(-c4cccc(Cl)c4)c3)nc2c1 | 95% (inactive) | 92.1 | 95.8 | 110% (inactive) | 102 | 112 | 108% (inactive) | 92.5% (inactive) | 93.5% (inactive) | 98.3 | 88.6 |
